One block for each compound: values may come before it.
How the values were obtained:
[1] = target: T1, Leucine-rich repeat serine/threonine-protein kinase 2 (Homo sapiens, UniProt Q5S007); experiment: Inhibition of recombinant LRRK2 (unknown origin) using gamma-32P-ATP assessed as LRRKtide substrate phosphorylation level by autoradiography
[2] = target: T1, Leucine-rich repeat serine/threonine-protein kinase 2; experiment: Inhibition of recombinant LRRK2 (unknown origin) using gamma-32P-ATP assessed as LRRKtide substrate phosphorylation level at 1 uM by autoradiography; set-up: scale not given: the % may be the effect or the level left
How it was run: (§1)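 In vitro LRRK2 kinase activity assay with a peptide substrate. Compound was tested at two concentrations, 10 and 1. Read-out is residual LRRK2 kinase activity, given as percent relative to control.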

[3] = target: T1, Leucine-rich repeat serine/threonine-protein kinase 2; experiment: Inhibition of recombinant LRRK2 (unknown origin) using gamma-32P-ATP assessed as LRRKtide substrate phosphorylation level at 10 uM by autoradiography; set-up: scale not given: the % may be the effect or the level left; how it was run: as §1
[4] = target: Hepatocyte growth factor receptor (Homo sapiens) (UniProt P08581); experiment: Inhibition of human recombinant c-Met kinase expressed insect cells using Ulight-CAGAGAIETDKEYYTVKD substrate assessed as remaining enzyme activity at 1 uM after 60 mins relative to control
[5] = target: Serine/threonine-protein kinase Chk1 (Homo sapiens) (UniProt O14757); experiment: Inhibition of human recombinant CHK1 expressed insect cells using CREBtide (CKRREILSRRPSYRK) substrate assessed as remaining enzyme activity at 1 uM after 30 mins relative to control
[6] = target: Insulin receptor (Homo sapiens) (UniProt P06213); experiment: Inhibition of human recombinant InsR using Ulight-Poly GAT[EAY(1:1:1)]n substrate assessed as remaining enzyme activity at 1 uM after 10 mins relative to control
[7] = target: Serine/threonine-protein kinase Chk2 (Homo sapiens) (UniProt O96017); experiment: Inhibition of human recombinant CHK2 expressed insect cells using CREBtide (CKRREILSRRPSYRK) substrate assessed as remaining enzyme activity at 1 uM after 15 mins relative to control
Danio rerio [8] = species on record: Danio rerio; experiment: Toxicity in zebrafish embryo at below 10 uM after 24 hrs; type: organism-based; conditions: in vivo
How it was run: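 Zebrafish embryos collected and kept in E3 medium at 28 °C. Compound added at 24 hpf, and phenotypes (growth, tail morphology) were compared at 96 hpf against control embryos in 1% DMSO. Lethality was followed over time up to 120 hpf across a concentration series.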

[9] = target: Serine/threonine-protein kinase PLK1 (Homo sapiens) (UniProt P53350); experiment: Inhibition of human recombinant PLK1 using Ulight-FLGFTYVAP substrate assessed as remaining enzyme activity at 1 uM after 60 mins relative to control
[10] = target: Vascular endothelial growth factor receptor 2 (Homo sapiens) (UniProt P35968); experiment: Inhibition of human recombinant KDR kinase expressed Sf9 cells using Ulight-CAGAGAIETDKEYYTVKD substrate assessed as remaining enzyme activity at 1 uM after 60 mins relative to control
[11] = target: High affinity nerve growth factor receptor (Homo sapiens) (UniProt P04629); experiment: Inhibition of human recombinant TRKA expressed insect cells using Ulight-Poly GAT[EAY(1:1:1)]n substrate assessed as remaining enzyme activity at 1 uM after 10 mins relative to control
Sequence of High affinity nerve growth factor receptor (Homo sapiens) (P04629 33-796 limits assumed): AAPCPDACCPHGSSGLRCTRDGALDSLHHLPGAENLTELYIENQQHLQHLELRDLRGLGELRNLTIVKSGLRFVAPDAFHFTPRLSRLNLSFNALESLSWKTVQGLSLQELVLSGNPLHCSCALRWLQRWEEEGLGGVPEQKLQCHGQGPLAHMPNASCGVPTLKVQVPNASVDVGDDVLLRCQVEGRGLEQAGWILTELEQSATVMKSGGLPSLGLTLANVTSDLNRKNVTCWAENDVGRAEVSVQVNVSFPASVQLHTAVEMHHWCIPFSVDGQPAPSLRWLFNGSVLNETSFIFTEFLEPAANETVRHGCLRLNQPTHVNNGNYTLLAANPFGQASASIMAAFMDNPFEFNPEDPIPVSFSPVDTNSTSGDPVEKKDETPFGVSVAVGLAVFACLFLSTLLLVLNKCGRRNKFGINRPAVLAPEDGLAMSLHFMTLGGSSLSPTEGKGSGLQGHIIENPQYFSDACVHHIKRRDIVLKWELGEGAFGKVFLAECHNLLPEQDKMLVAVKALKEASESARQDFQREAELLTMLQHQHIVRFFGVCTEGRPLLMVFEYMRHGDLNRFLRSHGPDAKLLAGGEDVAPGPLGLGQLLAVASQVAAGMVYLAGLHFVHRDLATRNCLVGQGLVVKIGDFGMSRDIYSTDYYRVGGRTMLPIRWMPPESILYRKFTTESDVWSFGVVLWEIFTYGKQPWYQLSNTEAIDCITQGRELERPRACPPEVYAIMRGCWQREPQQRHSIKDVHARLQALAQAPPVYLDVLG

[12] = target: MAP kinase-interacting serine/threonine-protein kinase 2 (Homo sapiens) (UniProt Q9HBH9); experiment: Inhibition of human recombinant MNK2 expressed Sf21 cells using CREBtide (CKRREILSRRPSYRK) substrate assessed as remaining enzyme activity at 1 uM after 90 mins relative to control
[13] = target: Ephrin type-A receptor 3 (Homo sapiens) (UniProt P29320); experiment: Inhibition of human recombinant EphA3 kinase using Ulight-TK peptide substrate assessed as remaining enzyme activity at 1 uM after 60 mins relative to control
[14] = target: Serine/threonine-protein kinase Nek2 (Homo sapiens) (UniProt P51955); experiment: Inhibition of human recombinant NEK2 expressed insect cells using Ulight-FLGFTYVAP substrate assessed as remaining enzyme activity at 1 uM after 60 mins relative to control
[15] = target: Serine/threonine-protein kinase Sgk1 (Homo sapiens) (UniProt O00141); experiment: Inhibition of human recombinant SGK1 using Ulight-RRRSLLE substrate assessed as remaining enzyme activity at 1 uM after 30 mins relative to control
[16] = target: Cyclin-dependent kinase 2 (Homo sapiens) (UniProt P24941); experiment: Inhibition of human recombinant CDK2 using Ulight-CFFKNIVTPRTPPPSQGK-amide substrate assessed as remaining enzyme activity at 1 uM after 30 mins relative to control
[17] = Toxicity in zebrafish embryo assessed as lethality at 30 uM after 120 hrs; type: organism-based, Danio rerio; conditions: in vivo, read-out: Activity
How it was run: (§2)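 Zebrafish embryos kept in E3 medium at 28 °C; compound added at 24 hpf, with 1% DMSO embryos as control. Concentrations from 1 to 100 µM. Lethality recorded over time through 120 hpf, with phenotype also compared at 96 hpf.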

[18] = target: Rho-associated protein kinase 1 (Homo sapiens) (UniProt Q13464); experiment: Inhibition of human recombinant ROCK1 using Ulight-RRRSLLE substrate assessed as remaining enzyme activity at 1 uM after 30 mins relative to control
[19] = target: Proto-oncogene tyrosine-protein kinase Src (Homo sapiens) (UniProt P12931); experiment: Inhibition of human recombinant Src kinase expressed insect cells using Ulight-Poly GAT[EAY(1:1:1)]n substrate assessed as remaining enzyme activity at 1 uM after 10 mins relative to control
[20] = target: Interleukin-1 receptor-associated kinase 4 (Homo sapiens) (UniProt Q9NWZ3); experiment: Inhibition of human recombinant IRAK4 expressed insect cells using Ulight-FLGFTYVAP substrate assessed as remaining enzyme activity at 1 uM after 90 mins relative to control
[21] = target: Serine/threonine-protein kinase TAO2 (Homo sapiens) (UniProt Q9UL54); experiment: Inhibition of human recombinant TAOK2 (TAO1) using Ulight-FLGFTYVAP substrate assessed as remaining enzyme activity at 1 uM after 60 mins relative to control
[22] = target: Tyrosine-protein kinase ABL1 (Homo sapiens) (UniProt P00519); experiment: Inhibition of human recombinant Abl kinase expressed insect cells using Ulight-TK peptide substrate assessed as remaining enzyme activity at 1 uM after 60 mins relative to control
Sequence of Tyrosine-protein kinase ABL1 (Homo sapiens) (P00519 whole entry): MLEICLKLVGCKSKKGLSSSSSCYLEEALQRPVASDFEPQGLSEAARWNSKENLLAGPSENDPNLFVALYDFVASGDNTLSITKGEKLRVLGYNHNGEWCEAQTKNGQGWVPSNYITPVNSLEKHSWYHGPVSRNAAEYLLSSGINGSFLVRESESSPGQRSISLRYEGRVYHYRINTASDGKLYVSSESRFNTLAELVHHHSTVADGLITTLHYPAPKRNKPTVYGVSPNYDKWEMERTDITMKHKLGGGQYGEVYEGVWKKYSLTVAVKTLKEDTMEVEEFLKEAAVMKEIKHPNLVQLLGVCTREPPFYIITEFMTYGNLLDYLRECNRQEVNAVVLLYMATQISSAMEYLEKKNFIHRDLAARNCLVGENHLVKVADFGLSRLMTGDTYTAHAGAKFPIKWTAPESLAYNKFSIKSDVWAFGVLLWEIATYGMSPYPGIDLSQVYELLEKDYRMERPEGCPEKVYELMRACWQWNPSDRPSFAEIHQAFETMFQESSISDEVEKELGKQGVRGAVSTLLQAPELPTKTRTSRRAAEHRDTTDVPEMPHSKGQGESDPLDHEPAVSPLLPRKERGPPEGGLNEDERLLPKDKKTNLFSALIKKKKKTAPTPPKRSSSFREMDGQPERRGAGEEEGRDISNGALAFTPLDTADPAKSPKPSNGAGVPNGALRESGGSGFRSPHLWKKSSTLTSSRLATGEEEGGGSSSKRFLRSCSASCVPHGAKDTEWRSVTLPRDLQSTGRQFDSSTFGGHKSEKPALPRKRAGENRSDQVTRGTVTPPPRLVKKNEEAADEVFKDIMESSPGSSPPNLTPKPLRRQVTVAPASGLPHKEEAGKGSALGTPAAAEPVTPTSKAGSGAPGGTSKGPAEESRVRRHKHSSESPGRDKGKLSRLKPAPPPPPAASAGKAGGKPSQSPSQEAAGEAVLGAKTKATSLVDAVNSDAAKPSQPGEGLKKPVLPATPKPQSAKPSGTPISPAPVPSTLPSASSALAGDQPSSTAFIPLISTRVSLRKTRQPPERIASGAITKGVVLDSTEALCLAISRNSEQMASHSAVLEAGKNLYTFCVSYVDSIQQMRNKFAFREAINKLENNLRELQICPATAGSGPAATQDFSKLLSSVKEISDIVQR

[23] = target: Serine/threonine-protein kinase 26 (Homo sapiens) (UniProt Q9P289); experiment: Inhibition of human recombinant MST4 kinase using Ulight TM- PKC substrate assessed as remaining enzyme activity at 1 uM after 30 mins relative to control
[24] = target: Cyclin-dependent kinase 1/cyclin B1 (Homo sapiens) (UniProt P06493+P14635); experiment: Inhibition of human recombinant CDC2/CDK1 (cycB) expressed insect cells using Ulight-CFFKNIVTPRTPPPSQGK-amide substrate assessed as remaining enzyme activity at 1 uM after 15 mins relative to control
[25] = target: Tyrosine-protein kinase Lck (Homo sapiens) (UniProt P06239); experiment: Inhibition of human recombinant Lck kinase expressed insect cells using Ulight-Poly GAT[EAY(1:1:1)]n substrate assessed as remaining enzyme activity at 1 uM after 30 mins relative to control
Sequence of Tyrosine-protein kinase Lck (Homo sapiens) (P06239 2-509 limits assumed): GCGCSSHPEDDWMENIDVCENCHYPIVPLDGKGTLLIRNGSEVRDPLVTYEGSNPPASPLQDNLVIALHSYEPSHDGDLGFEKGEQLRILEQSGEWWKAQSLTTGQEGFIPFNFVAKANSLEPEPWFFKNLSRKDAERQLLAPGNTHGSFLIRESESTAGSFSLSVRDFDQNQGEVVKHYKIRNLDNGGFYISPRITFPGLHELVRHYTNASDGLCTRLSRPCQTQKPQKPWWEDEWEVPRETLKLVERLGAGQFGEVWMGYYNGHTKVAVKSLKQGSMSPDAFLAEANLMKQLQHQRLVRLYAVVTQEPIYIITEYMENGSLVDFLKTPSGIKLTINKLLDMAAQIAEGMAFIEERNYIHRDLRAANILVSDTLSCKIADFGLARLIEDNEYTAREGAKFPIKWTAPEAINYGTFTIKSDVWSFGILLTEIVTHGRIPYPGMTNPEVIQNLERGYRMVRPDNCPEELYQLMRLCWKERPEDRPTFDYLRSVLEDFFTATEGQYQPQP

[26] = target: 3-phosphoinositide-dependent protein kinase 1 (Homo sapiens) (UniProt O15530); experiment: Inhibition of human recombinant PDK1 expressed insect cells using Ulight-FLGFTYVAP substrate assessed as remaining enzyme activity at 1 uM after 90 mins relative to control
[27] = target: MAP kinase-activated protein kinase 2 (Homo sapiens) (UniProt P49137); experiment: Inhibition of human recombinant MAPKAPK2 expressed Escherichia coli using CREBtide (CKRREILSRRPSYRK) substrate assessed as remaining enzyme activity at 1 uM after 15 mins relative to control
[28] = target: RAC-alpha serine/threonine-protein kinase (Homo sapiens) (UniProt P31749); experiment: Inhibition of human recombinant Akt1/PKBalpha expressed insect cells using CKRREILSRRPSYRK substrate assessed as remaining enzyme activity at 1 uM after 60 mins relative to control
Danio rerio [29] = species on record: Danio rerio; experiment: Toxicity in zebrafish embryo assessed as crooked tails at 5 to 10 uM after 24 hrs; type: organism-based; conditions: in vivo
[30] = target: Glycogen synthase kinase-3 beta (Homo sapiens) (UniProt P49841); experiment: Inhibition of human recombinant GSK3beta using CFFKNIVTPRTPPPSQGK-amide substrate after 90 mins incubation by LANCE method
[31] = Toxicity in zebrafish embryo assessed as lethality at 20 to 30 uM after 24 hrs; type: organism-based, Danio rerio; conditions: in vivo, read-out: Activity; how it was run: as §2

T1 sequence (Q5S007 whole entry): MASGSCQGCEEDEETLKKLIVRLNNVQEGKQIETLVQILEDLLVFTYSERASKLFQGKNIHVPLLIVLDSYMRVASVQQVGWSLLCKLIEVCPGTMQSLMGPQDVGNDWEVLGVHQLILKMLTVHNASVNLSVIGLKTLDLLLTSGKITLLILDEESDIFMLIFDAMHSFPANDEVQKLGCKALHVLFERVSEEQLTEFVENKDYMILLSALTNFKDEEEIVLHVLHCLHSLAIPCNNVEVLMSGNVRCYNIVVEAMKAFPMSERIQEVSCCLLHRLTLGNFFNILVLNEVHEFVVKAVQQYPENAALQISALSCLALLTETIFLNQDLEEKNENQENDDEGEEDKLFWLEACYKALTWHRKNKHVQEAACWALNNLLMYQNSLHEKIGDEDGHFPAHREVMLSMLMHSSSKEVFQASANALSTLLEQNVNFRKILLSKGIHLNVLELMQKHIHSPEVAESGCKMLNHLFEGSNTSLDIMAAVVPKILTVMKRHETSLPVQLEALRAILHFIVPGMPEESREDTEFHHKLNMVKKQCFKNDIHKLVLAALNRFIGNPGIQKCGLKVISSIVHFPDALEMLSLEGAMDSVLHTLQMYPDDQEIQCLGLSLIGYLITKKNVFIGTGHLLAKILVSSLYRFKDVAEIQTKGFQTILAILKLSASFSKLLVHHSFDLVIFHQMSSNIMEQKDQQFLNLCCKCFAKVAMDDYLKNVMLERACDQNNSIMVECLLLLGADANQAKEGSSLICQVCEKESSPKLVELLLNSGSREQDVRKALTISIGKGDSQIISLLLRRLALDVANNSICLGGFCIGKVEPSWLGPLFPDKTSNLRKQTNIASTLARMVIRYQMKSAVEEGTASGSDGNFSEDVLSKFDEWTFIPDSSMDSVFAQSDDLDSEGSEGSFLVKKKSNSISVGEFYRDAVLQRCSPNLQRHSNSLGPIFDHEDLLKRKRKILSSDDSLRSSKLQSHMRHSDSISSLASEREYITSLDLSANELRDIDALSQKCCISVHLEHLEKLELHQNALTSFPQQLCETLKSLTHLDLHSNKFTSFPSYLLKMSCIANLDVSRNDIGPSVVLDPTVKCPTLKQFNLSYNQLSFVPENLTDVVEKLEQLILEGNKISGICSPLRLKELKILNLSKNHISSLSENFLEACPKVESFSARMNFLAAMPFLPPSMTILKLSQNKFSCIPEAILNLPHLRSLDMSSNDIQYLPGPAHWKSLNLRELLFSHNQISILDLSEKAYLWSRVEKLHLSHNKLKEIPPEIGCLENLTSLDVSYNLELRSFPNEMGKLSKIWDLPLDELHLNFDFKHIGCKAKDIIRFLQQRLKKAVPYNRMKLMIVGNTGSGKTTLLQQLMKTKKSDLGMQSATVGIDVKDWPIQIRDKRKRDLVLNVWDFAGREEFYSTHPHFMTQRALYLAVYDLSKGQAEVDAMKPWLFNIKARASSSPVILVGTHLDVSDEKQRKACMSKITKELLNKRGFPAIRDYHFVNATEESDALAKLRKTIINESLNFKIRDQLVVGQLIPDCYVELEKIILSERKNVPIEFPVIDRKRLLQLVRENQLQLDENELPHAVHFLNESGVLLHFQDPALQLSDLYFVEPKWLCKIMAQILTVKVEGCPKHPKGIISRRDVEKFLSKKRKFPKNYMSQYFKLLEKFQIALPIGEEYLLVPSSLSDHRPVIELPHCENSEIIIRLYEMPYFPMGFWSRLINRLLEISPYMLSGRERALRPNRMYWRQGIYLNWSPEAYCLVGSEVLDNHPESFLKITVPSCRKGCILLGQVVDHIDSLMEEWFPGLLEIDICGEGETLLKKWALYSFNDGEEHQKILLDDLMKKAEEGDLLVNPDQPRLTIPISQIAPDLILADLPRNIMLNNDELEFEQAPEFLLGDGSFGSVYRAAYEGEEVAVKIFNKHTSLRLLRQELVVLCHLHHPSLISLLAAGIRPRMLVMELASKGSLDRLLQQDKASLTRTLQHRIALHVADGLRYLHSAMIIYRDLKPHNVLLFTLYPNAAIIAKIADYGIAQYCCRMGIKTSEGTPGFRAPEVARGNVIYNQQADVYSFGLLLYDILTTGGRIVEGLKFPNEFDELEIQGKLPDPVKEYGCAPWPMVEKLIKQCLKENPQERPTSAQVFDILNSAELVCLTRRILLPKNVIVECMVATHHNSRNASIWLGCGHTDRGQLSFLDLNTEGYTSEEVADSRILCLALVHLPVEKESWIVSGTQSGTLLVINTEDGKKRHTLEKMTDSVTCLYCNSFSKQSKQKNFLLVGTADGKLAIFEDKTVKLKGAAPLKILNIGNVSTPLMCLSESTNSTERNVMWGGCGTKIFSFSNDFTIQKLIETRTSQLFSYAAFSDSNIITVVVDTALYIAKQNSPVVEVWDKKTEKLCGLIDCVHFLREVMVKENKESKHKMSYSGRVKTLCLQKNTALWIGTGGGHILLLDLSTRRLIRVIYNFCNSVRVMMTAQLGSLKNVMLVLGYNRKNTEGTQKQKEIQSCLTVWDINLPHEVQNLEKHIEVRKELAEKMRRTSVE

IC50 [1]: 10000 nM | Activity [2]: 27% | Activity [3]: 16%
SMILES: O=C1Nc2ccc(Cl)cc2/C1=C\c1ccccc1

IC50 [1]: 12000 nM | Activity [2]: 12% | Activity [3]: 8%
SMILES: O=C1Nc2ccc(Cl)cc2/C1=C\c1ccc(O)cc1

IC50 [1]: 163 nM | Activity [2]: 8% | Activity [3]: 9%
SMILES: COc1cc(/C=C2/C(=O)Nc3ccc(Cl)cc32)ccc1OCCN1CCOCC1

Activity [2]: 26% | Activity [3]: 24%
SMILES: COc1cc(/C=C2/C(=O)Nc3ccc(Cl)cc32)ccc1OCCN(C)C

IC50 [1]: 205 nM | Activity [2]: 37% | Activity [3]: 15%
SMILES: O=C1Nc2ccc(Cl)cc2/C1=C\c1ccc(OCCN2CCOCC2)cc1

IC50 [1]: 466 nM | Activity [2]: 22% | Activity [3]: 3%
SMILES: CN(C)CCOc1ccc(/C=C2/C(=O)Nc3ccc(Cl)cc32)cc1

Activity [2]: 22% | Activity [3]: 33%
SMILES: COc1cc(/C=C2/C(=O)Nc3ccc(Cl)cc32)ccc1N1CCOCC1

Activity [2]: 13% | Activity [3]: 5%
SMILES: COc1cc(C(=O)N2CCC(N3CCN(C)CC3)CC2)ccc1Nc1ncc2c(n1)N(C)c1ccccc1C(=O)N2C

IC50 [1]: 1500 nM
SMILES: COc1c(C)cc(/C=C2/C(=O)Nc3ccc(Cl)cc32)cc1C

SMILES: CN[C@@H]1C[C@H]2O[C@@](C)([C@@H]1OC)n1c3ccccc3c3c4c(c5c6ccccc6n2c5c31)C(=O)NC4
Activity [2]: 5% | Activity [3]: 2%

IC50 [1]: 31 nM
SMILES: COc1ccc2c(c1)/C(=C\c1cc(Br)c(O)c(Br)c1)C(=O)N2

SMILES: O=C1Nc2ccc(Cl)cc2/C1=C/c1cc(Br)c(O)c(Br)c1
Activity [4]: 69% | Activity [5]: 81% | Activity [6]: 104% | Activity [7]: 87% | Activity (Danio rerio [8]): Non-toxic | Activity [9]: 80% | Activity [10]: 97% | Activity [11]: 91% | Activity [12]: 89% | Activity [13]: 101% | Activity [14]: 99% | Activity [15]: 100% | Activity [16]: 95% | mortality at 120 h, 30 µM [17]: 40% | Activity [18]: 92% | Activity [19]: 101% | Activity [20]: 90% | Activity [21]: 85% | Activity [22]: 77% | Activity [23]: 103% | Activity [24]: 90% | Activity [25]: 102% | Activity [26]: 83% | Activity [27]: 83% | Activity [28]: 87%

SMILES: O=C1Nc2ccc(Cl)cc2/C1=C\c1ccc(O)c(Br)c1
Activity (Danio rerio [29]): Toxic | inhibition [30]: 19% | mortality at 24 h, up to 30 µM [31]: > 80%

Activity [2]: 62% | Activity [3]: 29%
SMILES: COc1cc(OCCN(C)C)ccc1/C=C1/C(=O)Nc2ccc(Cl)cc21

— ChEMBL document CHEMBL3352815, “Indolinone based LRRK2 kinase inhibitors with a key hydrogen bond” (Bioorg Med Chem Lett, 2014)
